# Experimental data gathered from unrelated publications.
# Each line is one published result; the experiments were not run side by side.
# Effect on: cell growth or viability
SMILES,cell line,method,tested at,time,setting,measurement,result
O=C(CCc1ccccc1)Nc1cc(-c2ccnc(N3CCC(O)CC3)c2)ccn1,A549,MTT,5 µM,,,inhibition,65.7%
Cc1c(Cc2ccccc2)c(=O)oc2c(C)c(OCC(=O)NN=Cc3ccccc3)ccc12,PC-3,MTT,125 µg/mL,,,viability,21.2%
O=C(C=Cc1ccccc1)Nc1cccc(-c2ccnc(N3CCOCC3)c2)c1,A549,MTT,5 µM,,,inhibition,49.3%
COc1ccc(-c2cc(-c3ccc(Br)cc3)c3c(=O)[nH]c(=O)[nH]c3n2)cc1,PC-3,MTT,,48 h,,IC50,15.9 µM
Cc1cccc(/C=C/C(=O)Nc2cc(-c3ccnc(N4CCC(O)CC4)c3)ccn2)c1,A549,MTT,5 µM,,,inhibition,74.5%
C=CCOc1ccc2c(C)c(CC)c(=O)oc2c1C,PC-3,MTT,500 µg/mL,,,viability,7.08%
O=C(O)c1ccc2c(c1)nc(Nc1cccc(Cl)c1)c1ccncc12,NCI-H522,resazurin,,48 h,,IC50,9.3 µM
CCC[C@H]1NC(=O)[C@H](Cc2cc(Cl)ccc2-c2cnn(C)c2)N(C)C(=O)[C@H](CC(C)C)NC(=O)[C@@H](N(C)C(=O)[C@H](CCCCN2CCOCC2)NC(=O)[C@@H](c2cccnc2)C2CCCCC2)CCCCNC1=O,NCI-H1048,MTT,,5 days,,GI50,3 µM
Cc1cc(NC(=O)C=Cc2ccccc2)cc(-c2ccnc(N3CCC(CO)CC3)c2)c1,A549,MTT,5 µM,,,inhibition,54.3%
COc1ccc(-c2cc(-c3ccc(C)cc3)nc3[nH]c(=O)[nH]c(=O)c23)cc1OC,PC-3,MTT,,48 h,,IC50,39.1 µM
CC(=NNC(=O)COc1ccc2c(C)c(Cc3ccccc3)c(=O)oc2c1C)c1ccc(Br)cc1,PC-3,MTT,500 µg/mL,,,viability,2.33%
Cc1nc(Nc2ccc3c(c2)C(C)(C)C(=O)N3C)c2ccccc2n1,A549,MTT,,,,IC50,2.09 µM
CCOc1ccc2c(C)c(CC)c(=O)oc2c1C,PC-3,MTT,125 µg/mL,,,viability,51%
COc1cccc2c1C(=O)c1c(O)c3c(c(O)c1C2=O)C[C@@](O)(C(=O)CO)C[C@@H]3O[C@H]1C[C@H](N)[C@H](O)[C@H](C)O1,A549,MTT,50 µg/mL,48 h,serum-free,viability,20.2%
O=C(C=Cc1cccc(F)c1)Nc1cc(-c2ccnc(N3CCC(O)CC3)c2)ccn1,A549,MTT,5 µM,,,inhibition,65%
Cc1c(Cc2ccccc2)c(=O)oc2c(C)c(OCC(=O)NN=Cc3ccc(Cl)cc3)ccc12,PC-3,MTT,31.25 µg/mL,,,viability,61.2%
Cc1nc(Nc2ccc3c(c2)/C(=C/c2ccccc2)C(=O)N3C)c2ccccc2n1,A549,MTT,,,,IC50,27.8 µM
C=CC(=O)NC1CCN(c2ncc3ncnc(Nc4ccc(Oc5ccc6c(c5)ncn6C)c(C)c4)c3n2)CC1,A549,,,,,EC50,6.34 µM
CCNC(=S)NNC(=O)COc1ccc2c(C)c(CC)c(=O)oc2c1C,PC-3,MTT,31.25 µg/mL,,,viability,99%
Cc1cccc(/C=C/C(=O)Nc2cc(-c3ccnc(N4CCOCC4)c3)ccn2)c1,A549,MTT,5 µM,,,inhibition,74.9%
Cc1nc(Nc2ccc3c(c2)CC(=O)N3)c2ccccc2n1,A549,MTT,,,,IC50,28.5 µM
O=C(/C=C/c1ccc(F)cc1)Nc1cc(-c2ccnc(N3CCC(O)CC3)c2)ccn1,A549,MTT,5 µM,,,inhibition,62.2%
COc1ccc(-c2cc(-c3ccc(OC)cc3)c3c(=O)n(C)c(=O)n(C)c3n2)cc1,PC-3,MTT,,48 h,,IC50,26.2 µM
CCc1c(C)c2ccc(OCc3nnc(S)n3N)c(C)c2oc1=O,PC-3,MTT,125 µg/mL,,,viability,11.3%
Cc1cccc(/C=C/C(=O)Nc2cccc(-c3ccnc(N4CCC(O)CC4)c3)c2)c1,A549,MTT,5 µM,,,inhibition,54.8%
CCc1c(C)c2ccc(OCC(=O)NNC(=S)Nc3ccccc3)c(C)c2oc1=O,PC-3,MTT,31.25 µg/mL,,,viability,48.3%
COc1cc2ncnc(Nc3ccc4c(c3)/C(=C/c3ccccc3)C(=O)N4C)c2cc1OC,A549,MTT,,,,IC50,14.4 µM
